Key:
[1] = tested on: cardiac function; details: ref Humphrey et al., 1996; cited from earlier work
[2] = tested on: hSUR2B mutations (A478V, R1154Q, indel1055); experiment: DiBAC4; assay type: cell-based, human; details: for reversal of mutation-caused hyperpolarization by inhibitor: basal activity without KCO, hSUR2B A478V, R1154Q, indel1055
Outline: (§1)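 Stable landing-pad HEK293 lines expressing hKir6.1/hSUR2B mutants were induced with doxycycline (4 μg/ml) and grown 1 day on poly-L-lysine. Cells were washed in low-K buffer (1 mM KCl, HEPES, pH 7.4), then incubated ≥30 min with 3 μM DiBAC4(3) plus blocker (glibenclamide, repaglinide or PNU37883A), without opener. Cells were segmented by red fluorescence, background-subtracted and mean-intensity averaged over duplicate images.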

[3] = biological target: Kir6.1[D338E] (Homo sapiens, UniProt O60706+Q15842, D338E); experiment: DiBAC4; assay type: cell-based; details: basal activity without KCO; printed hKir6.1[G338E]
Chain of Kir6.1[D338E] (Q15842 whole entry D338E): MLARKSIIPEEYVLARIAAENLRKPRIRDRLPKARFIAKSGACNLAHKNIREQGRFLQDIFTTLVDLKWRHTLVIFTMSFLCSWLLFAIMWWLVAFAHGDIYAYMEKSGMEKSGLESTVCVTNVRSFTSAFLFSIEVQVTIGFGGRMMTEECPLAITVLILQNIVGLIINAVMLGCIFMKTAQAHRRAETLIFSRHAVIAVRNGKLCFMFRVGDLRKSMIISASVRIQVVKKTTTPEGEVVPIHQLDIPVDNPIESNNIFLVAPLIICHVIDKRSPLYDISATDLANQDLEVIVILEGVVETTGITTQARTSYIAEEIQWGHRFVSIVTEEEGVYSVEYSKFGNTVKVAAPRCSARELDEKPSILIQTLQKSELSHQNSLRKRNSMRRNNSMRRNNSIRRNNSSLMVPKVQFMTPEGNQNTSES
Chain of Kir6.1[D338E] (O60706 1-1549 isoform O60706-2, stated change not applied): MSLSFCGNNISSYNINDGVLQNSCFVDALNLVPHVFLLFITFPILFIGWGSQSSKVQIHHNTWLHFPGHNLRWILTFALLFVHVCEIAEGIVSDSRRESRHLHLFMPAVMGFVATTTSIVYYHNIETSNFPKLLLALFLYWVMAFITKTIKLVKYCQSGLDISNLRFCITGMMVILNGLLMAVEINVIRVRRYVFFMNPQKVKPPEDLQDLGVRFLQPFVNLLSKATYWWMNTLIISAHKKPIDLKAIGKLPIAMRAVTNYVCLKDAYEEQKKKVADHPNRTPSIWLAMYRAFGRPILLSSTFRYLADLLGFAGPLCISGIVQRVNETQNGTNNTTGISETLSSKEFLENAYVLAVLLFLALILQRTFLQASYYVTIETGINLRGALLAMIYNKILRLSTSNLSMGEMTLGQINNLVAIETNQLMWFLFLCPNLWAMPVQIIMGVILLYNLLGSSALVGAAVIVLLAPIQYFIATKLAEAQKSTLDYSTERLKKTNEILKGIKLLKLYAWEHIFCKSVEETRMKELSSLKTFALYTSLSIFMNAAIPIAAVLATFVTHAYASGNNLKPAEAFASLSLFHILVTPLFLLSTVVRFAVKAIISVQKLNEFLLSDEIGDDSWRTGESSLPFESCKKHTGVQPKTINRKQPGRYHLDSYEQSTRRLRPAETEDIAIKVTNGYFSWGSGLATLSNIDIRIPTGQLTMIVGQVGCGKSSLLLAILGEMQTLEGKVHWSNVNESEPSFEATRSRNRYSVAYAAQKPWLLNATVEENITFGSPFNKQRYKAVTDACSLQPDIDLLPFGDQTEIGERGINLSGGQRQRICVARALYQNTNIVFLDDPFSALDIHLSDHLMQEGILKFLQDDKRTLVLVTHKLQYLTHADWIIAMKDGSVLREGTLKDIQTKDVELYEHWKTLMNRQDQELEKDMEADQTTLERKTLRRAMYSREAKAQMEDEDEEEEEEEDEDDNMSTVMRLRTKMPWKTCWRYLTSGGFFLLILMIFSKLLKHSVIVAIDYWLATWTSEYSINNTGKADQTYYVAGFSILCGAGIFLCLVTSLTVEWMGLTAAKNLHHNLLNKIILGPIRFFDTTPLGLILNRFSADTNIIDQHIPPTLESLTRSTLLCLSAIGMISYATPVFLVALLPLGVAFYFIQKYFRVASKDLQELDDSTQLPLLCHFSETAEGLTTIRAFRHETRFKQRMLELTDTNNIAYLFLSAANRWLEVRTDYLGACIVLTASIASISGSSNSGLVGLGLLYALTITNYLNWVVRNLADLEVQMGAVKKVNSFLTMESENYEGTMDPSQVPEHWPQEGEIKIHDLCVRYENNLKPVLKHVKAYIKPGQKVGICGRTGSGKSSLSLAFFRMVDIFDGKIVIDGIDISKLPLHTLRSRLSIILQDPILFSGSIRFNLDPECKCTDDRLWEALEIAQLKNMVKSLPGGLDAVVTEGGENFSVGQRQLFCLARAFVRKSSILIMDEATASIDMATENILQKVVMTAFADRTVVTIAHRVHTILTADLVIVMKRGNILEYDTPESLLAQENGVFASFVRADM

[4] = biological target: hKir6.1[A46V] (Homo sapiens, UniProt O60706+Q15842, A46V); experiment: DiBAC4; assay type: cell-based; details: basal activity without KCO
Chain of hKir6.1[A46V] (Q15842 whole entry A46V): as the sequence (Q15842 whole entry D338E) above, with A46V, E338D counted along it
Chain of hKir6.1[A46V] (O60706 1-1549 isoform O60706-2, stated change not applied): as the sequence (O60706 1-1549 isoform O60706-2, stated change not applied) above
Outline: as §1

[5] = tested on: hKir6.1 mutations, particularly V65M, C176S and E189K; experiment: DiBAC4; assay type: cell-based, human; details: for sensitivity of mutation-caused hyperpolarization to reversal by inhibitor: basal activity without KCO, hKir6.1 mutations, particularly V65M, C176S, E189K
Outline: as §1

[6] = biological target: hKir6.1[V65M]/hSUR2B (Homo sapiens, UniProt O60706+Q15842, V65M); experiment: Thallium flux assay, Kir6.1[V65M] stable cells; assay type: cell-based; details: for activation of Tl influx by KCO: KCOs at presumably maximal concentrations, compared with WT
Chain of hKir6.1[V65M]/hSUR2B (Q15842 whole entry V65M): as the sequence (Q15842 whole entry D338E) above, with V65M, E338D counted along it
Chain of hKir6.1[V65M]/hSUR2B (O60706 1-1549 isoform O60706-2, stated change not applied): as the sequence (O60706 1-1549 isoform O60706-2, stated change not applied) above

[7] = biological target: hKir6.1/hSUR2B[R1154Q] (Homo sapiens, UniProt O60706+Q15842, R1154Q); experiment: Thallium flux assay, SUR2B[R1154Q] stable cells; assay type: cell-based; details: KCOs at presumably maximal concentrations
Chain of hKir6.1/hSUR2B[R1154Q] (Q15842 whole entry): as the sequence (Q15842 whole entry D338E) above, with E338D counted along it
Chain of hKir6.1/hSUR2B[R1154Q] (O60706 1-1549 isoform O60706-2 R1154Q): as the sequence (O60706 1-1549 isoform O60706-2, stated change not applied) above, with R1154Q counted along it
Outline: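 Doxycycline-induced stable HEK293 cells on poly-L-lysine were loaded 1 h with Fluozin-2 in HBSS. […] Ex 485/em 528 nm was read every 2 s for 2 min, with Tl+ added at 20 s. Blank-subtracted, pre-Tl-normalized traces were fit single-exponentially, giving initial rate at t=0; n = 3–4.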

[8] = biological target: T1, WT hKir6.1/hSUR2B (Homo sapiens, UniProt O60706+Q15842); assay type: cell-based; details: for activation of Tl influx by KCO: KCOs at presumably maximal concentrations
T1 sequence (Q15842 whole entry): as the sequence (Q15842 whole entry D338E) above, with E338D counted along it
T1 sequence (O60706 1-1549 isoform O60706-2): as the sequence (O60706 1-1549 isoform O60706-2, stated change not applied) above

[9] = biological target: T1, WT hKir6.1/hSUR2B; experiment: DiBAC4; assay type: cell-based; details: WT cells
Outline: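 WT hKir6.1/hSUR2B and untransfected landing-pad HEK293 cells were loaded ≥30 min with 3 μM DiBAC4(3) in 1 mM K+ buffer. […] Background-subtracted mean cell fluorescence was normalized to untreated cells, n = 4–6. K conductance was estimated with a simplified Goldman-Hodgkin-Katz equation.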

[10] = biological target: hKir6.1[C176S]/hSUR2B (Homo sapiens, UniProt O60706+Q15842, C176S); experiment: Thallium flux assay, Kir6.1[C176S] stable cells; assay type: cell-based
Chain of hKir6.1[C176S]/hSUR2B (Q15842 whole entry C176S): as the sequence (Q15842 whole entry D338E) above, with C176S, E338D counted along it
Chain of hKir6.1[C176S]/hSUR2B (O60706 1-1549 isoform O60706-2, stated change not applied): as the sequence (O60706 1-1549 isoform O60706-2, stated change not applied) above

[11] = biological target: hKir6.1[D338E]/hSUR2B (Homo sapiens, UniProt O60706+Q15842, D338E); experiment: Thallium flux assay, Kir6.1[D338E] stable cells; assay type: cell-based
Chain of hKir6.1[D338E]/hSUR2B (Q15842 whole entry D338E): as the sequence (Q15842 whole entry D338E) above
Chain of hKir6.1[D338E]/hSUR2B (O60706 1-1549 isoform O60706-2, stated change not applied): as the sequence (O60706 1-1549 isoform O60706-2, stated change not applied) above

[12] = tested on: hKir6.1/hSUR2B with hSUR2B mutations (A478V, indel1055, R1154Q, R1154W); experiment: Thallium flux assay, all cell lines with hSUR2B mutations; assay type: cell-based, human; details: all hSUR2B mutant cell lines
Outline: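 Doxycycline-induced stable hKir6.1/hSUR2B-mutant HEK293 cells on poly-L-lysine were loaded 1 h with Fluozin-2 in HBSS. […] Ex 485/em 528 nm was read every 2 s for 2 min, with Tl+ added at 20 s. Blank-subtracted traces normalized to pre-Tl fluorescence were fit with a single exponential; initial rate was the derivative at t=0.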

[13] = biological target: hKir6.1[E189K]/hSUR2B (Homo sapiens, UniProt O60706+Q15842, E189K); experiment: Thallium flux assay, Kir6.1[E189K] stable cells; assay type: cell-based
Chain of hKir6.1[E189K]/hSUR2B (Q15842 whole entry E189K): as the sequence (Q15842 whole entry D338E) above, with E189K, E338D counted along it
Chain of hKir6.1[E189K]/hSUR2B (O60706 1-1549 isoform O60706-2, stated change not applied): as the sequence (O60706 1-1549 isoform O60706-2, stated change not applied) above

[14] = biological target: hKir6.1[A46V]/hSUR2B (Homo sapiens, UniProt O60706+Q15842, A46V); experiment: Thallium flux assay, Kir6.1[A46V] stable cells; assay type: cell-based
Chain of hKir6.1[A46V]/hSUR2B (Q15842 whole entry A46V): as the sequence (Q15842 whole entry D338E) above, with A46V, E338D counted along it
Chain of hKir6.1[A46V]/hSUR2B (O60706 1-1549 isoform O60706-2, stated change not applied): as the sequence (O60706 1-1549 isoform O60706-2, stated change not applied) above

[15] = tested on: SUR2[A478V] mice; details: ref McClenaghan et al., 2020b; cited from earlier work
[16] = biological target: hSUR2B[R1154W] (Homo sapiens, UniProt O60706+Q15842, R1154W); experiment: DiBAC4; assay type: cell-based; details: basal activity without KCO
Chain of hSUR2B[R1154W] (Q15842 whole entry): as the sequence (Q15842 whole entry D338E) above, with E338D counted along it
Chain of hSUR2B[R1154W] (O60706 1-1549 isoform O60706-2 R1154W): as the sequence (O60706 1-1549 isoform O60706-2, stated change not applied) above, with R1154W counted along it
Outline: as §1

[17] = biological target: Kir6.1/SUR2B[R1154Q] mutant channels (Homo sapiens, UniProt O60706+Q15842, R1154Q); experiment: Whole-cell patch-clamp, stably transfected R1154Q mutant channels; assay type: cell-based
Chain of Kir6.1/SUR2B[R1154Q] mutant channels (Q15842 whole entry): as the sequence (Q15842 whole entry D338E) above, with E338D counted along it
Chain of Kir6.1/SUR2B[R1154Q] mutant channels (O60706 1-1549 isoform O60706-2 R1154Q): as the sequence (O60706 1-1549 isoform O60706-2, stated change not applied) above, with R1154Q counted along it

[18] = tested on: gastric motility; details: ref York et al., 2020; cited from earlier work
[19] = biological target: WT Kir6.1/SUR2B channels (Homo sapiens, UniProt O60706+Q15842); experiment: Whole-cell patch-clamp, stably transfected WT channels; assay type: cell-based; details: Vm -60 mV
Chain of WT Kir6.1/SUR2B channels (Q15842 whole entry): as the sequence (Q15842 whole entry D338E) above, with E338D counted along it
Chain of WT Kir6.1/SUR2B channels (O60706 1-1549 isoform O60706-2): as the sequence (O60706 1-1549 isoform O60706-2, stated change not applied) above

[20] = most SUR2B CS mutations, basal activity

In the case of C1CCC(N=C(NC23CC4CC(CC(C4)C2)C3)N2CCOCC2)CC1.Cl [PNU37883A], the “effects on cardiac function” value [1] is listed as “Fatal effects”, the “reversal of mutation-caused hyperpolarization by inhibitor” value [2] is listed as “readily reversed” and the “sensitivity of mutation-caused hyperpolarization to reversal by inhibitor” value (from here on “sensitivity … by inhibitor”) [3] is listed as “uniquely insensitive”. The “reversal of mutation-caused hyperpolarization by inhibitor” value [4] was “readily reversed”, the “inhibition of basal Kir6.1 mutation activities, comparison” value ([5]; at saturating doses) was “more effective than glibenclamide or repaglinide” and the “sensitivity … by inhibitor” value [5] was “very poorly sensitive”.
With CC1(C)Oc2ccc(C#N)cc2C(N2CCCC2=O)C1O (centres unmarked) [cromakalim] the “activation of Tl influx by KCO” value ([6]; hKir6.1[V65M]) was “enhanced activation”, the “activation of Tl influx by KCO” value [7] was “not activated” and the “activation of Tl influx by KCO” value ([8]; WT) was “activated”.
In the case of CC1=NS(=O)(=O)c2cc(Cl)ccc2N1 [diazoxide], the “activation of Tl influx by KCO” value ([6]; hKir6.1[V65M]) is reported as “measurable activation”, the “activation of Tl influx by KCO” value [7] is reported as “not activated” and the “activation of Tl influx by KCO” value ([8]; WT) is reported as “no effect”. For the same compound, the “concentrations generating clear KATP-dependent hyperpolarization signals” value ([9]; 1 mM [K+]o) was “above 1 μM” and the “effect on membrane potential (DiBAC4(3) fluorescence)” value ([9]; 1 mM [K+]o) was “dose-dependently hyperpolarized”.
With C=C[C@@]1(C)CC(=O)[C@]2(O)[C@@]3(C)[C@@H](O)CCC(C)(C)[C@@H]3[C@H](O)[C@H](OC(C)=O)[C@@]2(C)O1 [forskolin] the “Tl-influx rate with forskolin” value ([10]; hKir6.1[C176S], 10 μM forskolin) was “increased”, the “Tl-influx rate with forskolin” value ([6]; hKir6.1[V65M], 10 μM forskolin) was “increased” and the “Tl-influx rate with forskolin” value ([11]; hKir6.1[D338E], 10 μM forskolin) was “increased”. The “response of Tl-influx rate to forskolin” value ([12]; 10 μM forskolin) was “essentially insensitive”, the “Tl-influx rate with forskolin” value ([13]; hKir6.1[E189K], 10 μM forskolin) was “increased” and the “Tl influx signal with forskolin” value ([8]; WT, 10 μM forskolin) was “failed to generate measurable”. For the same compound, the “effect of forskolin on membrane potential (DiBAC4(3))” value ([9]; 10 μM forskolin) was “significant hyperpolarization”.
For COc1ccc(Cl)cc1C(=O)NCCc1ccc(S(=O)(=O)NC(=O)NC2CCCCC2)cc1 [glibenclamide], the “Hill coefficient, glibenclamide inhibition” value ([14]; 100 μM pinacidil, fit with eq. 4) is listed as 1.9 ± 0.3, the “Hill coefficient, glibenclamide inhibition” value ([10]; Kir6.1[C176S], 100 μM pinacidil, fit with eq. 4) is listed as 1.1 ± 0.5 and the “effect on CS-associated cardiovascular abnormalities” value [15] is listed as “reversed CS-associated cardiovascular abnormalities”. The “Hill coefficient, glibenclamide inhibition” value ([6]; Kir6.1[V65M], 100 μM pinacidil, fit with eq. 4) was 1.8 ± 0.8, the “reversal of mutation-caused hyperpolarization by inhibitor” value [2] was “readily reversed” and the “glibenclamide concentration that effectively blocked basal activity” value [2, 20] was 100 to 300 nM. For the same compound, the “glibenclamide concentration that markedly inhibited” value ([2]; most SUR2 CS mutations) was < 100 nM, the “sensitivity … by inhibitor” value [16] was “uniquely insensitive” and the “Hill coefficient, glibenclamide inhibition” value ([11]; Kir6.1[D338E], 100 μM pinacidil, fit with eq. 4) was 1.5 ± 0.4. For the same compound, the “glibenclamide sensitivity (IPin+Glib/IPin) compared with WT” value ([17]; pinacidil-activated current) was “markedly reduced”, the “effect on gastric motility” value [18] was “restored gastric motility” and the “Hill coefficient, glibenclamide inhibition” value ([13]; Kir6.1[E189K], 100 μM pinacidil, fit with eq. 4) was 1.0 ± 0.2. The “Hill coefficient, glibenclamide inhibition” value ([8]; WT, 100 μM pinacidil, fit with eq. 4) was 2.9 ± 6.0, the “reversal of mutation-caused hyperpolarization by inhibitor” value [4] was “readily reversed” and the “sensitivity … by inhibitor” value [5] was “very poorly sensitive”.
For O=C(NCCO[N+](=O)[O-])c1cccnc1 [nicorandil], the “activation of Tl influx by KCO” value ([6]; hKir6.1[V65M]) was “measurable activation”, the “activation of Tl influx by KCO” value [7] was “not activated” and the “activation of Tl influx by KCO” value ([8]; WT) was “only activated by pinacidil and cromakalim”.
In the case of CC(N/C(=N\C#N)Nc1ccncc1)C(C)(C)C (centres unmarked) [pinacidil], the “Hill coefficient, pinacidil activation” value ([14]; fit with eq. 3) is reported as 1.9 ± 0.2, the “increase of whole-cell current by pinacidil (IPin/IBasal)” value [19] is reported as ~150 fold and the “maximum channel activity with pinacidil compared with WT” value ([10]; Kir6.1[C176S], Tl influx dose-response) is reported as “much higher”. The “Hill coefficient, pinacidil activation” value ([10]; Kir6.1[C176S], fit with eq. 3) was 1.2 ± 0.1, the “channel activity at very high concentration of pinacidil” value ([6]; Kir6.1[V65M], 300 μM pinacidil) was “slightly decreased” and the “Hill coefficient, pinacidil activation” value ([6]; Kir6.1[V65M], fit with eq. 3) was 1.2 ± 0.0. The “activation of Tl influx by KCO” value ([6]; hKir6.1[V65M]) was “enhanced activation”, the “Hill coefficient, pinacidil activation” value ([11]; Kir6.1[D338E], fit with eq. 3) was 1.7 ± 0.1 and the “response of Tl-influx rate to pinacidil activation” value ([12]; pinacidil 100 μM) was “essentially insensitive”. For the same compound, the “increase of whole-cell current by pinacidil (IPin/IBasal)” value ([17]; Vm -60 mV) was ~10 fold, the “activation of Tl influx by KCO” value [7] was “not activated” and the “Hill coefficient, pinacidil activation” value ([13]; Kir6.1[E189K], fit with eq. 3) was 1.3 ± 0.4. For the same compound, the “pinacidil concentration at which Tl influx activation reached maximum” value ([8]; WT channels) was 100 µM, the “activation of Tl influx by KCO” value ([8]; WT) was “activated” and the “Hill coefficient, pinacidil activation” value ([8]; WT, fit with eq. 3) was 2.6 ± 1.0. The “DiBAC4(3) signal changes at 10 μM pinacidil” value ([9]; 10 μM pinacidil) was “almost saturated”, the “effect on membrane potential (DiBAC4(3) fluorescence)” value ([9]; 1 mM [K+]o) was “dose-dependently hyperpolarized” and the “potency of hyperpolarization, comparison” value ([9]; 1 mM [K+]o) was “more potent than diazoxide”. For the same compound, the “share of the DiBAC4(3) signal change that occurs at <3 μM pinacidil” value ([9]; <3 μM pinacidil, activation of <20% of maximal WT conductance) was ~80%.
In the case of CCOc1cc(CC(=O)N[C@@H](CC(C)C)c2ccccc2N2CCCCC2)ccc1C(=O)O [repaglinide], the “reversal of mutation-caused hyperpolarization by inhibitor” value [2] is reported as “readily reversed”, the “block of basal activity compared with glibenclamide” value [2, 20] is reported as “more effectively” and the “reversal of mutation-caused hyperpolarization by inhibitor” value [4] is reported as “readily reversed”. The “sensitivity … by inhibitor” value [5] was “very poorly sensitive”.
